Data on five compounds can be found in ChEMBL document CHEMBL4130356, “Design, synthesis and 2D QSAR study of novel pyridine and quinolone hydrazone derivatives as potential antimicrobial and antitubercular agents” (Eur J Med Chem, 2017).

Data set [1] concerns Aspergillus fumigatus. The data set is described as follows: Antimicrobial activity against Aspergillus fumigatus RCMB 02568 after 48 hrs by serial dilution method. The data set is classed as functional. The following applies: RCMB 02568, 48 h. In short, it runs like this:
(§1)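 Serial twofold dilution in microtiter plates starting from a 100 mmol stock in DMSO; final concentrations 125 down to 0.12 […]. Incubated at 28°C and read on a microplate reader after 48 h. Amphotericin B was the reference. Run in triplicate, with the average taken. MIC was the lowest concentration inhibiting growth.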

Data set [2] has as its system Aspergillus fumigatus. Briefly: Antimicrobial activity against Aspergillus fumigatus RCMB 02568 assessed as diameter of zone inhibition at 100 ug/ml after 48 hrs by agar well diffusion assay. Type of data set: functional. The following applies: for zone of inhibition at 100 µg/mL: RCMB 02568, 48 h, read-out: DIZ. In outline:
(§2)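 Agar well diffusion on malt agar plates seeded with the fungus, using 1 cm wells. Plates were held at 4°C for 1 h for diffusion, then incubated at 28°C. Inhibition zone diameters were measured at 48 h. Amphotericin B was the positive control. Run in triplicate, with the mean zone reported.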

For data set [3], the system named is Candida albicans. The data set is described as follows: Antimicrobial activity against Candida albicans RCMB 05036 assessed as diameter of zone inhibition at 100 ug/ml after 48 hrs by agar well diffusion assay. Type of data set: functional. The following applies: for zone of inhibition at 100 µg/mL: RCMB 05036, 48 h, read-out: DIZ. In short, it runs like this: as §2

Data set [4] concerns Streptococcus pneumoniae. The data set is described as follows: Antimicrobial activity against Streptococcus pneumoniae RCMB 010010 assessed as diameter of zone inhibition at 100 ug/ml after 24 hrs by agar well diffusion assay. The following applies: for zone of inhibition at 100 µg/mL: RCMB 010010, 24 h, read-out: DIZ. The data set is classed as functional. In short, it runs like this:
(§3)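 Agar well diffusion on nutrient agar plates seeded with the bacterium, using 1 cm wells. Plates were held at 4°C for 1 h for diffusion, then incubated at 37°C. Inhibition zone diameters were measured at 24 h. Ciprofloxacin was the positive control. Run in triplicate, with the mean zone reported.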

Data set [5] deals with Staphylococcus aureus. Briefly: Antimicrobial activity against Staphylococcus aureus RCMB 010028 assessed as diameter of zone inhibition at 100 ug/ml after 24 hrs by agar well diffusion assay. Type of data set: functional. Conditions: for zone of inhibition at 100 µg/mL: RCMB 010028, 24 h, read-out: DIZ. In outline:
as §3
For orientation: A growth-free zone around the sample is the usual read-out of agar diffusion tests.

The test system of data set [6] is Escherichia coli. Briefly: Antimicrobial activity against Escherichia coli RCMB 010052 assessed as diameter of zone inhibition at 100 ug/ml after 24 hrs by agar well diffusion assay. The data set is classed as functional. The following applies: for zone of inhibition at 100 µg/mL: RCMB 010052, 24 h, read-out: DIZ. In short, it runs like this:
as §3

For data set [7], the system named is Candida albicans. The data set is described as follows: Antimicrobial activity against Candida albicans RCMB 05036 after 48 hrs by serial dilution method. The data set is classed as functional. The following applies: RCMB 05036, 48 h. In short, it runs like this: as §1
In data set [8] the test system is Streptococcus pneumoniae. Briefly: Antimicrobial activity against Streptococcus pneumoniae RCMB 010010 after 24 hrs by serial dilution method. The data set is classed as functional. Conditions: RCMB 010010, 24 h. In short, it runs like this:
(§4)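 Serial twofold dilution in microtiter plates starting from a 100 mmol stock in DMSO; final concentrations 125 down to 0.12 […]. Incubated at 37°C and read on a microplate reader after 24 h. Ciprofloxacin was the reference. Run in triplicate, with the average taken. MIC was the lowest concentration inhibiting growth.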

In data set [9] the test system is Staphylococcus aureus. The data set is described as follows: Antimicrobial activity against Staphylococcus aureus RCMB 010028 after 24 hrs by serial dilution method. The data set is classed as functional. Conditions: RCMB 010028, 24 h. In outline:
as §4

The subject of data set [10] is Escherichia coli. Briefly: Antimicrobial activity against Escherichia coli RCMB 010052 after 24 hrs by serial dilution method. Type of data set: functional. The following applies: RCMB 010052, 24 h. In outline:
as §4

For data set [11], the system named is Mycobacterium tuberculosis. The data set is described as follows: Antimycobacterial activity against Mycobacterium tuberculosis RCMB 010126 clinical isolate after 7 days by MABA. Type of data set: functional. In short, it runs like this:
(§5)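 Inoculum from fresh LJ culture resuspended in 7H9-S broth with casitone, glycerol and OADC, adjusted to McFarland No. 1 and diluted 1:20. Serial two-fold compound dilutions in 7H9-S; isoniazid reference. Incubated 7 days at 37°C in air, then Alamar blue added and incubated overnight. Percent inhibition = 1 − (test well/growth-control mean) × 100; MIC = lowest concentration preventing blue-to-pink change.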
In general terms: The colour change of resazurin is a common sign of viable cells or microbes.

In data set [12] the test system is Mycobacterium tuberculosis. The data set is described as follows: Antimycobacterial activity against Mycobacterium tuberculosis RCMB 010126 clinical isolate assessed as inhibition zone after 7 days by MABA. Type of data set: functional. In short, it runs like this: as §5
Data set [13] concerns Pseudomonas aeruginosa. The following applies: RCMB 010043, 100 ug/ml.
Data set [14] has as its system Pseudomonas aeruginosa. Conditions: RCMB 010043.
Data set [15] concerns WI-38. Briefly: Cytotoxicity against human WI38 cells assessed as reduction in cell viability after 24 hrs by crystal violet staining-based colorimetric method. Conditions: WI-38, 24 h. In outline: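 WI-38 cells were grown in DMEM with 10% FBS at 37°C and 5% CO2, then seeded at 1×10^4 cells/well. Serial twofold dilutions were added, three wells per concentration. Viability was read by crystal violet stain, solubilised in 30% acetic acid, at 490 nm. Run in triplicate. IC50 was estimated from dose-response plots.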

Data set [16] is described as follows: Selectivity index, ratio of IC50 for human WI38 cells to MIC for Mycobacterium tuberculosis RCMB 010126 clinical isolate. Type of data set: toxicity. Conditions: read-out: Selectivity Index. In outline:
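WI-38 human lung fibroblasts grown in DMEM with 10% FBS at 37°C and 5% CO2, seeded at 1×10^4 cells/well, and exposed to serial two-fold dilutions in triplicate. Viability read by crystal violet stain at 490 nm. IC50 taken from dose-response plots. Ratio uses this IC50 against the MABA MIC for M. tuberculosis.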

The mark [17] stands for this setting: Mycobacterium tuberculosis, RCMB 010126, 168 h.

Each structure is given as a SMILES string. In brackets after ≈: the same amount, converted by molar mass. Activity calls are given as the source filed them. The calls are words filed in the database; no cut-off is given here.

The term MIC denotes the least concentration at which growth counts as inhibited. For the compound `Cc1ccc(/C=N/NC(=O)c2c[nH]c3cc(Cl)ccc3c2=O)cc1`, the MIC in data set [1], in [7], in data set [8], in data set [9] and in data set [10] was 62.5 µg/mL (≈ 184 µM) throughout. The zone of inhibition at 100 µg/mL came out at 13.7 mm in [2]; 14.5 mm in [3]; 13.9 mm in data set [4]; 14.4 mm in data set [5]; 15 mm in [6]. Moreover, the MIC result in data set [11] and in [14] was “inactive” throughout. Moreover, the “inhibition zone (IZ)” value in [12] was “inactive”. Moreover, in [13], the DIZ result is “inactive”.

Turning to `COc1ccc(/C=N/NC(=O)c2c[nH]c3ccc(Cl)cc3c2=O)cc1OC`, the minimal inhibitory concentration (MIC) in data set [1] came out at 7.81 µg/mL (≈ 20.2 µM); in data set [7] it was 15.6 µg/mL (≈ 40.5 µM); in data set [8], 3.9 µg/mL (≈ 10.1 µM); in data set [9] it was 15.6 µg/mL (≈ 40.5 µM); in [10], 1.95 µg/mL (≈ 5.05 µM); in data set [11] (setting [17]), 25 µg/mL (≈ 64.7 µM). The zone of inhibition at 100 µg/mL was 18.4 mm in [2]; 16.9 mm in [3]; 19.1 mm in [4]; 17.2 mm in [5]; 21.3 mm in [6]. Further, the “inhibition zone (IZ)” value in data set [12] stood at 31.25 mm. In addition, the DIZ entry in [13] is “inactive”. Moreover, the MIC entry in data set [14] was “inactive”.

With `O=C(N/N=C/c1ccc(Cl)cc1)c1c[nH]c2cc(Cl)ccc2c1=O`, the MIC in [1] came out at 15.6 µg/mL (≈ 43.4 µM); in data set [7], 31.2 µg/mL (≈ 86.8 µM); in data set [8], 15.6 µg/mL (≈ 43.4 µM); in [9], 31.2 µg/mL (≈ 86.8 µM); in data set [10], 7.81 µg/mL (≈ 21.7 µM); in data set [11] (setting [17]), 99.8 µg/mL (≈ 277 µM). The zone of inhibition at 100 µg/mL in data set [2] amounted to 17.3 mm; in [3], 15.2 mm; in data set [4], 17.1 mm; in data set [5], 16.2 mm; in [6], 18.3 mm. In addition, in data set [12], the “inhibition zone (IZ)” value was 19.35 mm. Also, the DIZ result in data set [13] was “inactive”. The MIC entry in data set [14] was “inactive”.

Regarding `Cc1nc(-c2ccc(Cl)cc2)ccc1C(=O)N/N=C/c1ccc(Cl)cc1Cl`, the minimum inhibitory concentration (MIC) in data set [1] is 3.9 µg/mL (≈ 9.31 µM); in data set [7], 15.6 µg/mL (≈ 37.3 µM); in data set [8], 1.95 µg/mL (≈ 4.66 µM); in data set [9] it was 3.9 µg/mL (≈ 9.31 µM); in [10], 1.95 µg/mL (≈ 4.66 µM); in data set [11] (setting [17]), 12.5 µg/mL (≈ 29.8 µM). Also, the zone of inhibition at 100 µg/mL came to 19.3 mm in data set [2]; 17.4 mm in data set [3]; 21.3 mm in data set [4]; 19.3 mm in data set [5]; 21.3 mm in [6]. The “inhibition zone (IZ)” value in data set [12] came out at 35.38 mm. Also, the DIZ entry in data set [13] is “inactive”. In addition, in [14], the MIC entry is “inactive”.

As a reminder, the IC50 is the midpoint of a concentration-inhibition curve. As for `COc1ccc(/C=N/NC(=O)c2ccc(-c3ccc(Cl)cc3)nc2C)cc1OC`, the “diameter of the inhibition zone (DIZ)” value in data set [2], in [3], in data set [4], in data set [5] and in data set [6] was “inactive” throughout. For the same compound, the MIC in [11] (setting [17]) is 1.56 µg/mL (≈ 3.81 µM). For the same compound, the “inhibition zone (IZ)” value in data set [12] worked out at 61.32 mm. In addition, the IC50 in data set [15] came out at 443 µg/mL (≈ 1080 µM). In addition, the selectivity ratio in data set [16] was 284. In addition, the DIZ result in data set [13] is “inactive”.
